In publication PMC2151622 (The Journal of General Physiology, 2007):
Changes are numbered by the printed parent chain.

Key:
Format in all cases: cell-based, rabbit
D444C after MTSES = target: T1, D444C after MTSES (Oryctolagus cuniculus, UniProt P31597, D444C); experiment: Blockade of transient currents; conditions: for Decay time of transient currents blocked: D444C after MTSES, 10 mM compound; for IC50: read-out: IC50 for substrates/blockers of charge movements, D444C after MTSES (2 mM), Xenopus oocytes, mean ± SEM
T1 sequence (P31597 1-524 D444C): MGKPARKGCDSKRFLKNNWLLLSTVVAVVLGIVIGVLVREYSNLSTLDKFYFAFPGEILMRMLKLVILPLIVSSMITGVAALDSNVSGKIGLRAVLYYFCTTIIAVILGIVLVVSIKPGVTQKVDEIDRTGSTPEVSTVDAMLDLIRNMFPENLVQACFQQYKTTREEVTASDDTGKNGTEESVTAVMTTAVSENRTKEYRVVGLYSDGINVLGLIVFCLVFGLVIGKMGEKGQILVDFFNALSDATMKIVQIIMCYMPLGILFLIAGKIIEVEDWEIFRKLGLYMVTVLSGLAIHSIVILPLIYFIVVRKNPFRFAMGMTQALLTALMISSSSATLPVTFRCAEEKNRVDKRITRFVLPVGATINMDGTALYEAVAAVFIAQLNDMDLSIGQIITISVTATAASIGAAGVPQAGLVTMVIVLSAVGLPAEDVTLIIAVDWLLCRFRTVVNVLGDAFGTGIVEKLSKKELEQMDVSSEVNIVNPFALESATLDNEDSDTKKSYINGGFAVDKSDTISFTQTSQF
Summary of the method: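 Oocytes were injected with cRNA for His-tagged EAAC1 D444C and held by two-electrode voltage clamp at −25 mV, stepped from −100 to +40 mV in 10-mV steps of 250 ms each, in ND96 pH 7.5. MTSES (2 mM final) was added under clamp with flow stopped, reacted 2 min, then washed out 5 min. Transients were taken as buffer minus buffer+compound (10 mM) and decay times fitted to a first-order exponential; 3–10 oocytes.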

D444E-EAAC1 = target: T2, D444E-EAAC1 (Oryctolagus cuniculus, UniProt P31597, D444E); experiment: Blockade of sodium-dependent transient currents; conditions: for Decay time of transient currents blocked: at +80 mV; for IC50: read-out: IC50 for substrates/blockers of charge movements, Xenopus oocytes, mean ± SEM
T2 sequence (P31597 1-524 D444E): T1 sequence (P31597 1-524 D444C) with C444E
Summary of the method: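 Oocytes expressing the mutant were voltage clamped in ND96 (pH 7.5, HEPES) and stepped from −25 mV. Transients are buffer current minus buffer-plus-compound current. Charge is the sum of current–time integrals at −100 and +80 mV, normalised to 1 mM L-aspartate or 15 mM succinate, and fitted to a generalized Hill equation. Decay constants come from a first-order exponential fit; mean ± SEM of 3–10 oocytes.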

D444N mutant EAAC1 = target: T3, D444N mutant EAAC1 (Oryctolagus cuniculus, UniProt P31597, D444N); experiment: Blockade of transient currents; conditions: D444N; for IC50: read-out: IC50 for substrates/blockers of charge movements, Xenopus oocytes, mean ± SEM
T3 sequence (P31597 1-524 D444N): T1 sequence (P31597 1-524 D444C) with C444N

D444S-EAAC1 [1] = target: T4, D444S-EAAC1 (Oryctolagus cuniculus, UniProt P31597, D444S); experiment: Blockade of sodium-dependent transient currents; conditions: D444S; for Decay time of transient currents blocked: 10 mM compound, at −100 mV; for IC50: read-out: IC50 for substrates/blockers of charge movements, Xenopus oocytes, mean ± SEM
T4 sequence (P31597 1-524 D444S): T1 sequence (P31597 1-524 D444C) with C444S
Summary of the method: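 Oocytes expressing the mutant were clamped in sodium ND96 and given 250-ms pulses from −25 mV to −100…+40 mV, with and without compound; TBOA was added to a stopped bath. Isolated transients (without minus with compound) were integrated at −100 and +40 mV and summed. Charge was normalised to 10 mM of each compound and Hill-fitted; 4–6 oocytes. Decay came from an exponential fit; 3–10 oocytes.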

D444S-EAAC1 [2] = target: T4, D444S-EAAC1; experiment: Substrate-induced steady-state transport currents in oocytes expressing D444S; conditions: 2 mM for L-aspartate and succinate, other concentrations not given

N[C@@H](CC(=O)O)C(=O)O [L-Aspartate, L-aspartate]
Decay time of transient currents blocked (D444C after MTSES): 10.2 ± 0.4 ms | IC50 (D444C after MTSES): 112 ± 19 µM | Decay time of transient currents blocked (D444E-EAAC1; 10 mM compound): 10.6 ± 1 ms | IC50 (D444E-EAAC1): 9 ± 1 µM | IC50 (D444N mutant EAAC1): 295 ± 45 µM | Decay time of transient currents blocked (D444S-EAAC1 [1]): 12.2 ± 0.6 ms | IC50 (D444S-EAAC1 [1]): 130 ± 15 µM | Induction of steady-state transport currents (D444S-EAAC1 [2]): not observed

O=C(O)CCC(=O)O [Succinate, succinate]
Decay time of transient currents blocked (D444C after MTSES): 8.7 ± 1.5 ms | IC50 (D444C after MTSES): 716 ± 25 µM | Suppression of the transient currents (D444E-EAAC1; 2 mM): only slightly suppressed | Decay time of transient currents blocked (D444E-EAAC1; 15 mM succinate): 5.1 ± 0.7 ms | IC50 (D444E-EAAC1): > 6000 µM | Inhibition of the transient currents, concentration dependence (D444E-EAAC1; up to 15 mM): saturation was not reached | Inhibition of the transient currents (D444N mutant EAAC1; 10 mM succinate): no inhibition was observed | IC50 (D444N mutant EAAC1): > 10000 µM | Decay time of transient currents blocked (D444S-EAAC1 [1]): 9.9 ± 0.7 ms | IC50 (D444S-EAAC1 [1]): 1340 ± 110 µM | Induction of steady-state transport currents (D444S-EAAC1 [2]): did not induce any steady-state currents
